hERG rescue – compounds protecting human hERG from proarrhythmic drug block | CHO-hERG, FluxOR thallium flux, dofetilide IC70 present | hit rate 0.51% among 310,000 | activation (rescue from dofetilide block), less the hit threshold, % at 10 µM;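 active = activation above the mean of controls blocked by dofetilide plus 5 SD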;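 note: thallium influx through hERG after potassium depolarization seen as dye fluorescence rise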
Kir21 block – inhibitors of mouse Kir2.1 inward-rectifier potassium channel; P35561; HEK293-Kir2.1, FluxOR thallium flux fluorescence; hits give low values; AID 1672; hit rate 0.85% among 310,000; B-score at 10 µM;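 active = fluorescence ratio B-score at or below minus 3 SD of library scores, with starting-brightness B-score within 2 SD, cut at about -4.2 in these data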;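 note: channel flux triggered by added potassium and thallium sulfate stimulus; B-score of peak minus minimum fluorescence over baseline after thallium stimulus; more negative B-score means stronger Kir2.1 block with less thallium influx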
KCNQ1 act – potentiates or activates the human KCNQ1 potassium channel | P51787 | CHO-K1 KCNQ1, thallium flux FluxOR fluorescence; hits give high values | B-score at 10 µM | hit rate 0.35% among 310,000 | AID 2648;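 active = fluorescence ratio B-score, a plate-corrected score, at least three library SD, with initial intensity B-score within 5 SD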
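assay system = KCNQ1-transfected CHO-K1 cells | medium = assay buffer with matched DMSO | probe or stimulus = depolarizing K+/Tl+ stimulus, K2SO4 and Tl2SO4 each 12.5 mM in 5x stock | dosing = single dose | incubation = dye 90 min, compound 20 min, room temperature | detection = kinetic FluxOR fluorescence, 10 s baseline plus 110 s post-stimulus | evaluation = ratio B score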
KCNQ1 inh – inhibitors of human KCNQ1 potassium channel | P51787 | CHO-K1 KCNQ1, FluxOR thallium flux fluorescence; hits give high values | B-score at 10 µM | hit rate 1.3% among 310,000;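 active = compounds whose thallium flux B-score, printed positive for inhibition, exceeds three library SD while starting fluorescence stays within three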;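 note: channel opened by potassium depolarization with thallium stimulus after 20 min compound exposure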
KCNK9 inh – blocks the human KCNK9 two-pore domain potassium channel | AID 488922 | HEK293 KCNK9, FluxOR thallium flux fluorescence; hits give low values | Q9NPC2 | B-score at 10 µM | hit rate 1.2% among 310,000;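 active = ratio B-score over 3 SD below the library mean, with starting fluorescence within 5 SD of its mean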;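 note: negative B-score means less thallium flux so channel inhibition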
KCNK3 block – human KCNK3 channel inhibition, primary screen; O14649; CHO-KCNK3 thallium flux, FluxOR fluorescence; hits give low values; B-score at 10 µM; hit rate 0.84% among 340,000;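 active = B-score under library mean minus 4 SD, starting fluorescence ratio at most library mean plus 5 SD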;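 note: more negative B-score means stronger inhibition of thallium flux through KCNK3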
KCNK9 block conf – human KCNK9 inhibitor confirmation | shares compounds with KCNK9 inh | HEK293 KCNK9 cells, FluxOR thallium flux fluorescence | inhibition, % at 10 µM | hit rate 43% among 4,900 | AID 492992;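 active = thallium signal inhibited by more than 5 SD of the compound-free buffer control wells, on both duplicate plates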;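 note: 0% = assay buffer control wells without compound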
Kir21 sel – selectivity of KCNK9 modulators against mouse Kir2.1. shares compounds with KCNK9 inh. Kir2.1 cells, FluxOR thallium flux fluorescence. inhibition, % at 10 µM. hit rate 4% among 4,900. AID 492993;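 active = thallium signal drop more than 5 SD beyond the mean of the no-compound control wells, seen in both duplicate plates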;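 note: signal is fluorescence rise after thallium addition divided by baseline fluorescence; plate controls were assay buffer only for no effect and full block by chlorpromazine control for full effect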
HEK293 Tl ctr – second check of KCNK9 modulator effects in non-induced HEK293 cells. shares compounds with KCNK9 inh. FluxOR thallium flux. inhibition, % at 10 µM. hit rate 40% among 4,900. AID 492997;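 active = thallium signal drop beyond 5 SD of the untreated control mean, on both duplicate plates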;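 note: plate controls were buffer only IC0 wells for no effect and SID17386958 at its maximal inhibitory level for full effect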
An asterisk follows results filed as active; i = inactive; . = no result given. This is a sample that favours compounds with a hit; in the whole collection about 3.8% have one here.

SMILES	hERG rescue	Kir21 block	KCNQ1 act	KCNQ1 inh	KCNK9 inh	KCNK3 block	KCNK9 block conf	Kir21 sel	HEK293 Tl ctr
O=[N+]([O-])c1ccc2nc(C3CCCCC3)[nH]c2c1	-15	1.2	i	i	i	i	.	.	.
CCCCc1ccc(-c2ccc(Br)cc2)nc1	-6	-1.6	i	i	i	i	i	i	i
O=C(N[C@@H](Cc1ccc(Br)cc1)C(=O)O)OCC1c2ccccc2-c2ccccc21	-5	-0.01	i	i	i	i	i	i	i
COc1ccc(-c2csc(NC(=O)CS(=O)(=O)c3ccc(F)cc3)n2)cc1OC	-11	-0.33	i	i	i	i	.	.	.
O=C(OCC(=O)N1CCc2ccccc2C1)c1ccc(F)cc1Cl	.	.	.	.	.	i	.	.	.
CCCCCCCOC(=O)C[N+](C)(C)CCOC1CC2CCC1(C)C2(C)C (stereo not given)	-25	-8.2*	i	13*	-11*	i	54%*	73%*	22%*
Fc1ccc(-n2cc(CNCCc3cccnc3)c(-c3ccccc3Cl)n2)cc1	-18	-0.09	i	i	i	i	.	.	.
CSCCC(NC(=O)c1ccccc1Cl)C(=O)Nc1ccncc1 (stereo not given)	.	.	.	.	.	i	.	.	.
Cc1cc(NC(=O)c2cc(-c3cccs3)nc3ccccc23)no1	-9	0.79	i	i	-9.6*	i	38%*	i	i
COc1ccc(O[C@H]2C=C[C@@H](c3ccccc3)O[C@@H]2CO/N=C(\C)CCC(=O)OC[C@H]2O[C@H](c3ccccc3)C=C[C@@H]2Oc2ccc(OC)cc2)cc1	-5	0.48	i	i	i	.	.	.	.
COc1ccc(C(=O)C2CCCN(C(=O)c3ccc4cc[nH]c4c3)C2)c(C)c1 (stereo not given)	-21	-0.42	i	i	i	i	i	i	i
CCOc1ccccc1N1CCN(C(=O)c2cc3c(C)cc(C)cc3[nH]2)CC1	-6	-1.1	i	i	-8.3*	i	i	i	i
COC(=O)c1sc(-c2ccc(C(C)(C)C)cc2)cc1NC(=O)CCC(=O)O	-8	0.46	i	i	i	i	i	i	i
CCCCNC(=O)[C@H]1C[C@H]1[C@@H](O)[C@H](CO)NC(=O)[C@H](Cc1ccccc1)NC(=O)OC(C)(C)C	-4	-0.15	i	i	i	i	i	i	i
CCCCC(=NCCc1c(C)[nH]c2ccc(OC)cc12)C1=C(O)CC(c2ccccc2)CC1=O (stereo not given)	-14	1.3	i	i	i	i	i	i	i
Cc1ccc(C)c(NS(=O)(=O)c2ccc3[nH]c(=O)oc3c2)c1	-11	1.3	i	i	i	i	.	.	.
Cc1cc(C)n2nc(SCC(=O)NC(=O)c3ccc(OC(F)F)cc3)nc2n1	.	.	.	.	.	i	.	.	.
CN(Cc1ccccc1)C(=O)COc1ccc(Br)cc1Cl	-13	0.01	i	i	-12*	i	37%*	i	30%*
COCc1cc(N2CCOCC2)nc(SCc2ccc(Cl)cc2)n1	-4	0.23	i	i	i	i	.	.	.
Cc1ccc(NC(=O)CSc2ccccc2NC(=O)c2ccccc2Cl)cc1Cl	-9	0.16	i	i	-9.7*	i	56%*	i	i
Cc1cc(C(=O)Nn2c(-c3ccncc3)nc3ccccc3c2=O)ccc1[N+](=O)[O-]	-7	0.71	i	i	i	i	.	.	.
C/C(=N\NC(=O)CC1N=C(Cc2ccccc2)NNC1=O)c1ccncc1 (stereo not given)	-6	0.46	i	i	i	i	.	.	.
COc1ccc(C(=O)C(c2ccccc2)N2CCOCC2)cc1 (stereo not given)	-3	-1.7	i	i	i	i	.	.	.
CSc1ccccc1OCc1cc(C(=O)N(C)Cc2ccc(C)o2)no1	-10	-1.1	i	i	i	i	i	i	i
